# Source: paper PMC4874899 (Cell chemical biology, 2016)
# Tests used:
# [1] = system: cells; experiment: Cytosolic penetration / endosomal escape by fluorescence microscopy; type: cell-based; details: retro-2 20 µM, 30 min prior to dfTAT (3 µM, 1 h)
# Outline: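 Cells at 80–90% confluency (48 h) pretreated 30 min with 20 µM retro-2, then 3 µM dfTAT for 1 h at 37 °C in serum-free L-15. Washed with heparin-containing L-15 (1 mg/mL); SYTOX (5 µM) stained cells excluded. Imaged at 37 °C; % nucleoli-positive cells of bright-field total, >500 cells per experiment, triplicates; t-test.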
# [2] = system: mEmerald-TGOLN2 transport; experiment: Retrograde transport of the TGN marker mEmerald-TGOLN2; type: cell-based; details: retro-2 20 µM
# [3] = system: L.E. LUVs (77:19:4 BMP:PC:PE); details: monomeric TAT; ref Yang et al., 2010; cited from earlier work
# [4] = system: cells; details: ref Gao et al., 2009; Gillmeister et al., 2011; Lee et al., 2010; cited from earlier work
compound,measurement,setting,value
Cc1ccc(C=Nc2ccccc2C(=O)Nc2ccccc2)s1 [retro-2],effect on dfTAT-mediated endosomal escape,[1],had no effect on dfTAT-mediated escape
same,inhibition of transport of TGN marker mEmerald-TGOLN2,[2],capable of inhibiting the transport
RKKRRQRRR [TAT],effect on BMP-containing liposomes,[3],leaky fusion
same,escape from the endocytic pathway,[4],only at a very low efficiency
